# Screens deposited in PubChem by several laboratories.
# Most compounds without a hit are left out; they make up all but 1.6% or so of the library.
# NR1D1 modulator: Rev-erb alpha (human) modulation. P20393. activity, % at 10 µM. 370,000 compounds, 0.79% hits. Rev-erbα–FITC-DNA binding, fluorescence polarization, 90 min;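 active = activity above about 14%, limit read from the data; passing the limit was not always enough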;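 note: 0% = DMSO wells with 35 nM protein and 100% = DMSO wells with 750 nM protein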
# PG9 Ab binder: small molecules binding HIV-1 gp120 antibody PG9; TR-FRET gp120-PG9 antibody binding; inhibition, % at 6.7 µM; 360,000 compounds, 0.43% hits; AID 624416; in the data active = inhibition above about 8.5%
# NR2E3 ag-1: activates human photoreceptor nuclear receptor NR2E3. Q9Y5X4. GST-NR2E3/biotin-RetCOR TR-FRET, 1536-well. inhibition of corepressor binding, % at 4.78 µM. 320,000 compounds, 0.12% hits;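 active = percent inhibition above the cutoff of mean plus 3 SD of all tested compounds, set per screening campaign, cut at about 20% in these data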;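 note: 0% = DMSO wells and 100% = biotin wells as full block of FRET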
# Target sequence (Q9Y5X4 whole entry, looked up): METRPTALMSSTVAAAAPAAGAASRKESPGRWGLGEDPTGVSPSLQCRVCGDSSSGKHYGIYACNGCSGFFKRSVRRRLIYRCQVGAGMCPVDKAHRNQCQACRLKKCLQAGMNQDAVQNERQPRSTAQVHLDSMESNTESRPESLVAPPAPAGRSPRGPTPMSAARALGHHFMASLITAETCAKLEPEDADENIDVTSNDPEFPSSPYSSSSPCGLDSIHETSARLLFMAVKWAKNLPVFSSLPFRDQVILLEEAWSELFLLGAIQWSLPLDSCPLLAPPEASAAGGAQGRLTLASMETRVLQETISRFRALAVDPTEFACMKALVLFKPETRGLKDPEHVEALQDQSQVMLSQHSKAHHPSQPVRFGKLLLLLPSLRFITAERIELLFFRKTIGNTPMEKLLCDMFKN
#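 Material: NR2E3–RetCOR corepressor complex | Quantity: 1.35 nM GST-tagged NR2E3 final | Schedule: 5 h at 4 °C | Replication: Singlicate compound wells | Reagent: RetCOR corepressor, biotinylated, 7 nM | Controls: Biotin wells as high control, 0.6% DMSO wells as low control | Signal: TR-FRET, Eu(K)-anti-GST donor, streptavidin-D2 acceptor, ex 340, em 617/671 nm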
# NR2E3 ag-2: human photoreceptor-specific nuclear receptor agonism. CHO-S Gal4-NCOR/VP16-NR2E3 two-hybrid, luciferase. inhibition of corepressor binding, % at 3.98 µM. 360,000 compounds, 0.35% hits;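 active = inhibition above the mean of all tested compounds plus 3 SD, cut at about 70% in these data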;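 note: 0% = DMSO with NR2E3 transfected cells and 100% = cells lacking NR2E3 construct; higher means lower luciferase signal from less NR2E3 corepressor binding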
# VLA-4 inh: inhibition in a human VLA-4 binding assay; P13612; inhibition, % (about 7 µM as worked out from the volumes in the protocol); 330,000 compounds, 0.2% hits; AID 2557; VLA-4 expressing cells, ligand binding flow cytometry; in the data active = inhibition above about 50%
# NR2E3 ag conf: confirmation of human NR2E3 agonists | AID 624378 | 2,300 compounds, 51% hits | CHO-S mammalian two-hybrid NR2E3-NCOR, luciferase luminescence | inhibition, % at 3.98 µM | shares compounds with NR2E3 ag-2;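 active = average inhibition above a cutoff equal to the mean inhibition of all tested compounds plus one SD, cut at about 70% in these data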;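 note: 0% = DMSO in NR2E3 cells and 100% = DMSO in cells lacking NR2E3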
# VP16 counter: counter-screen for NR2E3 agonists: GAL4-VP16 reporter inhibitors | AID 624379 | CHO-S GAL4-VP16 luciferase reporter, luminescence | shares compounds with NR2E3 ag-2 | 2,300 compounds, 29% hits | inhibition, % at 3.98 µM;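 active = mean inhibition above a cutoff equal to the average over all tested compounds plus one standard deviation, cut at about 70% in these data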;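 note: luciferase from a UAS reporter driven by GAL4-VP16 transactivation; 0% = DMSO with VP16-transfected cells and 100% = DMSO with cells lacking VP16; higher means less reporter light so more repression of VP16 activity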
# Starred values were filed as active, the others as inactive; . = not tested or not shown.
SMILES,NR1D1 modulator,PG9 Ab binder,NR2E3 ag-1,NR2E3 ag-2,VLA-4 inh,NR2E3 ag conf,VP16 counter
Cn1c2c(c(=O)n(C)c1=O)C(C(F)(F)F)(C(F)(F)F)N=C(c1ccc(Cl)cc1)N2,.,.,0.6,97.7*,1.3,98.7*,90.5*
CC(=O)N1CCc2cc(S(=O)(=O)Nc3cccc(C(F)(F)F)c3)ccc21,-0.3,-2.0,-0.6,64.6,-6.2,62.6,38.1
CC(=O)N1c2ccc(S(=O)(=O)N3CCC(C(=O)Nc4cccc(C)c4)CC3)cc2CC1C (centres undefined),1.1,-1.4,-2.5,32.5,1.0,.,.
Cc1nn(Cc2cccc(F)c2)c(C)c1NC(=O)c1ccc(COc2ccccc2Cl)cc1,0.0,-1.2,-1.5,79.0*,13.8,93.9*,39.9
CCN(c1ccc(NC(=O)COC(=O)c2cc3ccccc3oc2=O)cc1)C(C)C,-0.1,-3.2,6.7,-25.8,4.9,.,.
CCc1cc2cc(C(=O)N3CCN(Cc4ccccc4)CC3)sc2s1,-11.2,-0.3,-2.5,-6.2,2.6,.,.
Cc1nc2sc(C(=O)NCc3ccc4c(c3)OCO4)c(N)c2c(C)c1Cl,8.4,.,.,.,.,.,.
COc1ccc(/C=C2\SC(=S)N(CCCC(=O)Nc3ccc(O)cc3)C2=O)cc1,-9.3,-0.3,4.2,72.6*,8.0,3.1,61.5
CN(C)CCCN1C(=O)c2cccc3c(Br)ccc(c23)C1=O,0.2,1.2,5.5,-31.9,-20.4,.,.
O=C(Nc1ccc(N2CCN(C(=O)c3ccccc3)CC2)cc1)c1ccc2c(c1)OCO2,-2.3,-1.6,1.4,66.2,11.3,85.0*,46.0
CC1c2cc3c(cc2CCN1C(=O)c1ccc(C(F)(F)F)cc1)OCCCO3 (centres undefined),6.1,0.4,-2.4,58.6,4.6,21.1,39.2
COc1cc2c(OC(C)=O)c3c(c(-c4ccc5c(c4)OCO5)c2cc1OC)C(=O)OC3,-0.2,1.1,1.6,81.0*,31.3,98.4*,31.0
Cc1cc(N2CCN(c3ccccc3)CC2)nc(-n2nc(C)cc2C)n1,1.5,2.6,-1.5,81.5*,-18.8,-12.7,12.2
CC(=O)c1ccc(OCc2cc(C(=O)N3CCC(c4ccncc4)CC3)no2)cc1,-2.8,-3.3,-4.3,89.9*,-10.6,71.4*,73.9*
COc1ccc(CNC(=O)c2c(C)oc3c2C(=O)c2ccccc2C3=O)cc1,10.1,1.2,-2.0,65.8,-5.5,98.5*,50.4
CCCc1ccc(Oc2cn[nH]c2-c2ccc(O)c(C)c2O)cc1,7.2,-0.2,1.5,48.9,13.3,61.2,58.2
CC(CCC(=O)NN)C1CCC2C3CCC4CC(O)CCC4(C)C3CCC12C (centres undefined),-0.9,1.2,.,6.3,.,.,.
CC(=O)Nc1ccccc1OCC(=O)c1cc(C)n(Cc2cccs2)c1C,1.9,2.5,-0.1,90.2*,-3.1,93.0*,72.5*
C[n+]1c(/C=C/c2ccc(O)cc2)ccc2ccccc21,12.6,-9.9,-2.3,-78.3,-35.9,.,.
COc1ccc(CCn2c(C(C)C)nc3c(c(=O)c4ccccc4n3C)c2=O)cc1,.,.,5.9,10.5,3.0,.,.
CCOC(=O)c1c(-c2cccs2)csc1NC(=O)CC(C)C,1.0,0.4,3.1,-17.5,7.9,.,.
Cc1ccc(OCc2nnc(SCC(=O)Nc3ccc4c(c3)OCO4)n2Cc2ccco2)cc1,-2.9,.,.,.,.,.,.
COc1ccc(CNS(=O)(=O)c2ccc3c(c2)CCN3C(=O)C2CCC2)cc1,-8.3,0.2,-1.6,50.6,4.4,27.0,42.6
CCOc1cc(CNCCc2ccc(S(N)(=O)=O)cc2)ccc1OCc1ccc(Cl)cc1,-4.3,0.1,-5.3,52.1,10.7,44.1,30.4
CC(C)(C)c1ccc(-c2nnc(SCC(=O)c3ccc([N+](=O)[O-])cc3)n2-c2ccc(Cl)cc2)cc1,-1.8,.,.,.,.,.,.
CC(=O)N1CCc2cc(S(=O)(=O)Nc3ccc(C)cc3)ccc21,3.8,1.1,-1.8,-34.0,0.0,.,.
